{"source": "ChEMBL document CHEMBL1806366", "about": "“Synthesis and structure-activity relationship of new 1,5-dialkyl-1,5-benzodiazepines as cholecystokinin-2 receptor antagonists” (Bioorg Med Chem, 2011)", "key": {"[1]": {"assay": "Clearance in dog administered as methocel suspension", "format": "ADME, organism-based, Canis lupus familiaris", "details": "in vivo"}, "[2]": {"assay": "Clearance in rat administered as methocel suspension", "format": "ADME, organism-based", "details": "in vivo"}, "[3]": {"assay": "Volume of distribution in dog administered as methocel suspension", "format": "ADME, organism-based, Canis lupus familiaris", "details": "in vivo"}, "[4]": {"assay": "(§1) Volume of distribution in rat administered as methocel suspension", "format": "ADME, organism-based", "details": "in vivo"}, "[5]": {"assay": "Half life in dog administered as methocel suspension", "format": "ADME, organism-based, Canis lupus familiaris", "details": "in vivo"}, "[6]": {"assay": "Half life in rat administered as methocel suspension", "format": "ADME, organism-based", "details": "in vivo"}, "[7]": {"assay": "Oral bioavailability in dog administered as methocel suspension", "format": "ADME, organism-based, Canis lupus familiaris", "details": "in vivo"}, "[8]": {"assay": "(§2) Oral bioavailability in rat administered as methocel suspension", "format": "ADME, organism-based", "details": "in vivo"}, "[9]": {"target": "T1, Cholecystokinin receptor type A (Rattus norvegicus, UniProt P30551)", "T1 sequence (P30551 whole entry)": "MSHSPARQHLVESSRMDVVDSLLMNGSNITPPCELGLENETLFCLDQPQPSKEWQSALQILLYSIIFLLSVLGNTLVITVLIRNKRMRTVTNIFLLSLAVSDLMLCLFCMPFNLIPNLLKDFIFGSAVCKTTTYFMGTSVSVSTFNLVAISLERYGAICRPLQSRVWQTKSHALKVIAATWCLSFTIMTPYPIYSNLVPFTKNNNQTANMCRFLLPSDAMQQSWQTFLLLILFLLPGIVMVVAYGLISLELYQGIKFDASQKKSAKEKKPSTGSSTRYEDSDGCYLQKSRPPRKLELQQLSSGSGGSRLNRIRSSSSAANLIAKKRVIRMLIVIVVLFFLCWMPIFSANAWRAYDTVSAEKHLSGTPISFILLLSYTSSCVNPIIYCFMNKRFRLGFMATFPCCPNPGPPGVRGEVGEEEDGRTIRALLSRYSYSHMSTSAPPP", "assay": "Displacement of [3H]CCK8 from rat pancreas CCK1 receptor at by liquid scintillation counting", "how_it_was_run": "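Rat pancreas membranes incubated at 37 °C with [³H]-CCK8s at 0.2 nM; nonspecific binding defined with L-364,718. Bound and free ligand separated by filtration over GF/C filters, then counted by liquid scintillation. Ki calculated using Bmax and KD from separate saturation binding isotherms.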"}, "[10]": {"assay": "Selectivity ratio of pKi for guinea pig brain CCK2 receptor to pKi for rat pancreas CCK1", "how_it_was_run": "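Radioligand displacement binding to guinea pig brain membranes (CCK2, incubated at 25 °C) and rat pancreas membranes (CCK1, incubated at 37 °C) with 0.2 nM [³H]-CCK8s. Non-specific binding was defined with L-365,260 (CCK2) or L-364,718 (CCK1). Bound ligand was separated by GF/C filtration and counted by liquid scintillation. Ki values were derived for each subtype, with KD and Bmax taken from separate saturation isotherms.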"}, "[11]": {"assay": "Displacement of [3H]CCK8 from guinea pig brain CCK2 receptor by liquid scintillation counting", "parameters": "species or system Cavia porcellus", "how_it_was_run": "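Guinea pig brain membranes incubated at 25 °C with [³H]-CCK8s at 0.2 nM; nonspecific binding defined with L-365,260. Bound and free ligand separated by filtration over GF/C filters, then counted by liquid scintillation. Ki calculated using Bmax and KD from separate saturation binding isotherms.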"}, "[12]": {"assay": "Solubility of the compound at pH 2.4", "format": "physicochemical", "details": "buffer"}, "Mus musculus [13]": {"tested_on": "Mus musculus", "assay": "Anxiolytic activity in po dosed mouse measured after 60 mins post dose by black/white box test", "format": "functional", "how_it_was_run": "(§3)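 Mice dosed orally 60 min before testing, then placed in the centre of the illuminated white compartment of a two-part black/white box. Time spent exploring the white and black sides recorded; longer time in the white side read as anxiolytic effect. Model used for both potency and duration of action.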"}, "Mus musculus [14]": {"tested_on": "Mus musculus", "assay": "Anxiolytic activity in po dosed mouse assessed as duration of action of the compound measured after 60 mins post dose by black/white box test", "format": "functional", "how_it_was_run": "as §3"}, "Mus musculus [15]": {"tested_on": "Mus musculus", "assay": "Anxiolytic activity in mouse up to 300 ug/kg, po measured after 60 mins post dose by black/white box test", "format": "functional, organism-based", "how_it_was_run": "as §3"}, "Rattus norvegicus [16]": {"tested_on": "Rattus norvegicus", "assay": "as §1", "format": "ADME, organism-based", "details": "in vivo"}, "Rattus norvegicus [17]": {"tested_on": "Rattus norvegicus", "assay": "as §2", "format": "ADME, organism-based", "details": "in vivo"}, "[18]": {"details": "Mus musculus, po, 1 h, read-out: ED50"}}, "note": "Activity calls are given as the source filed them. No cut-off for these calls is given here."}
{"smiles": "CC(C)CCN1C(=O)C(NC(=O)Nc2ccccc2)C(=O)N(CCN2CCOCC2)c2ccccc21", "note": "(racemic)", "values": [{"measurement": "clearance", "setting": "[1]", "value": 14, "unit": "mL/min"}, {"measurement": "clearance", "setting": "[2]", "value": 34, "unit": "mL/min"}, {"measurement": "Vd", "setting": "[3]", "value": 1, "unit": "L/kg"}, {"measurement": "Vd", "setting": "[4]", "value": 1.1, "unit": "L/kg"}, {"measurement": "half-life", "setting": "[5]", "value": 0.9, "unit": "h"}, {"measurement": "half-life", "setting": "[6]", "value": 0.38, "unit": "h"}, {"measurement": "bioavailability", "setting": "[7]", "value": 36, "unit": "%"}, {"measurement": "bioavailability", "setting": "[8]", "value": 18, "unit": "%"}, {"measurement": "Ki", "setting": "[9]", "value": 0.676, "unit": "µM"}, {"measurement": "Ki selectivity ratio (CCK1 Ki / CCK2 Ki)", "setting": "[10]", "value": 234}, {"measurement": "pKi", "setting": "[11]", "value": 8.54}, {"measurement": "solubility", "setting": "[12]; read-out: solubility", "value": 450, "unit": "µg/mL"}, {"measurement": "ED50", "setting": "Mus musculus [13]; [18]", "value": 0.011, "unit": "µg/kg"}, {"measurement": "Time", "setting": "Mus musculus [14]", "value": 2, "unit": "h"}]}
{"smiles": "CC(C)CCN1C(=O)C(NC(=O)Nc2ccc(O)cc2)C(=O)N(CCN2CCOCC2)c2ccccc21", "note": "(racemic)", "values": [{"measurement": "Ki", "setting": "[9]", "value": 8.32, "unit": "µM"}, {"measurement": "Ki selectivity ratio (CCK1 Ki / CCK2 Ki)", "setting": "[10]", "value": 1120}, {"measurement": "pKi", "setting": "[11]", "value": 8.13}, {"measurement": "Activity", "setting": "Mus musculus [15]", "value": "inactive"}, {"measurement": "solubility", "setting": "[12]; read-out: solubility", "value": 450, "unit": "µg/mL"}]}
{"smiles": "CC(C)CCN1C(=O)C(NC(=O)Nc2ccccc2)C(=O)N(CCN(C)C)c2ccccc21", "note": "(racemic)", "values": [{"measurement": "clearance", "setting": "[1]", "value": 23, "unit": "mL/min"}, {"measurement": "clearance", "setting": "[2]", "value": 37, "unit": "mL/min"}, {"measurement": "Vd", "setting": "[3]", "value": 2.5, "unit": "L/kg"}, {"measurement": "Vd", "setting": "[4]", "value": 3.1, "unit": "L/kg"}, {"measurement": "half-life", "setting": "[5]", "value": 1.3, "unit": "h"}, {"measurement": "half-life", "setting": "[6]", "value": 1, "unit": "h"}, {"measurement": "bioavailability", "setting": "[7]", "value": 40, "unit": "%"}, {"measurement": "bioavailability", "setting": "[8]", "value": 20, "unit": "%"}, {"measurement": "Ki", "setting": "[9]", "value": 3.31, "unit": "µM"}, {"measurement": "Ki selectivity ratio (CCK1 Ki / CCK2 Ki)", "setting": "[10]", "value": 759}, {"measurement": "pKi", "setting": "[11]", "value": 8.36}, {"measurement": "solubility", "setting": "[12]; read-out: solubility", "value": 850, "unit": "µg/mL"}, {"measurement": "ED50", "setting": "Mus musculus [13]; [18]", "value": 0.041, "unit": "µg/kg"}, {"measurement": "Time", "setting": "Mus musculus [14]", "value": 2, "unit": "h"}]}
{"smiles": "O=C(Nc1ccccc1)NC1C(=O)N(CCN2CCOCC2)c2ccccc2N(CC23CC4CC(CC(C4)C2)C3)C1=O", "note": "(racemic)", "values": [{"measurement": "clearance", "setting": "[1]", "value": 34, "unit": "mL/min"}, {"measurement": "clearance", "setting": "[2]", "value": 12, "unit": "mL/min"}, {"measurement": "Vd", "setting": "[3]", "value": 4.8, "unit": "L/kg"}, {"measurement": "Vd", "setting": "[4]", "value": 1, "unit": "L/kg"}, {"measurement": "half-life", "setting": "[5]", "value": 1.6, "unit": "h"}, {"measurement": "half-life", "setting": "[6]", "value": 1.1, "unit": "h"}, {"measurement": "bioavailability", "setting": "[7]", "value": 9, "unit": "%"}, {"measurement": "bioavailability", "setting": "[8]", "value": 13, "unit": "%"}, {"measurement": "Ki", "setting": "[9]", "value": 2.04, "unit": "µM"}, {"measurement": "pKi", "setting": "[11]", "value": 9.24}, {"measurement": "solubility", "setting": "[12]", "value": 230, "unit": "µg/mL"}, {"measurement": "ED50", "setting": "Mus musculus [13]", "value": 0.001, "unit": "µg/kg"}]}
{"smiles": "CN(C)CCN1C(=O)C(NC(=O)Nc2ccccc2)C(=O)N(CC23CC4CC(CC(C4)C2)C3)c2ccccc21", "note": "(racemic)", "values": [{"measurement": "clearance", "setting": "[2]", "value": 28, "unit": "mL/min"}, {"measurement": "Vd", "setting": "[4]", "value": 2.7, "unit": "L/kg"}, {"measurement": "half-life", "setting": "[6]", "value": 1.1, "unit": "h"}, {"measurement": "bioavailability", "setting": "[8]", "value": 5, "unit": "%"}, {"measurement": "Ki", "setting": "[9]", "value": 3.24, "unit": "µM"}, {"measurement": "Ki selectivity ratio (CCK1 Ki / CCK2 Ki)", "setting": "[10]", "value": 3240}, {"measurement": "pKi", "setting": "[11]", "value": 9}, {"measurement": "solubility", "setting": "[12]; read-out: solubility", "value": 850, "unit": "µg/mL"}, {"measurement": "ED50", "setting": "Mus musculus [13]; [18]", "value": 0.004, "unit": "µg/kg"}, {"measurement": "Time", "setting": "Mus musculus [14]", "value": 4, "unit": "h"}]}
{"smiles": "O=C(Nc1ccccc1)NC1C(=O)N(CCN2CCOCC2)c2ccccc2N(CC23CC4CC(CC(C4)C2)C3)C1=O", "note": "(single isomer, unassigned; (-))", "values": [{"measurement": "Vd", "setting": "Rattus norvegicus [16]", "value": 1.1, "unit": "L/kg"}, {"measurement": "F", "setting": "Rattus norvegicus [17]", "value": 10, "unit": "%"}, {"measurement": "Ki", "setting": "[9]", "value": 2.04, "unit": "µM"}, {"measurement": "pKi", "setting": "[11]", "value": 9.64}, {"measurement": "solubility", "setting": "[12]; read-out: solubility", "value": 230, "unit": "µg/mL"}, {"measurement": "ED50", "setting": "Mus musculus [13]; [18]", "value": 0.002, "unit": "µg/kg"}, {"measurement": "Time", "setting": "Mus musculus [14]", "value": 4, "unit": "h"}]}
